Assay results from different studies.
ACHE: Acetylcholinesterase (ACHE, Homo sapiens, UniProt P22303)
Sialidase-2: Sialidase-2 (Homo sapiens, UniProt Q9Y3R4)
FABP4: Fatty acid-binding protein, adipocyte (FABP4, Homo sapiens, UniProt P15090)
DPP4: Dipeptidyl peptidase 4 (DPP4, Homo sapiens, UniProt P27487)

| Compound | target | observed | action | method | pH | IC50 [µM] |
| --- | --- | --- | --- | --- | --- | --- |
| COc1ccc(C=Nc2ccc(SCc3cc(=O)c(O)co3)cc2)cc1 | ACHE | enzyme activity | inhibitor | Ellman |  | 20.5 |
| O=C(O)C1=C[C@H](O)[C@@H](NCc2ccc(-c3ccccc3)cc2)[C@H]([C@H](O)[C@H](O)CO)O1 | Sialidase-2 | enzyme activity | inhibitor |  |  | 230 |
| O=c1cc(CSc2ccc(N=Cc3ccccc3Cl)cc2)occ1O | ACHE | enzyme activity | inhibitor | Ellman |  | 2.33 |
| O=C(O)C(F)(F)C(F)(F)C(F)(F)C(F)(F)C(F)(F)F | FABP4 | ligand displacement |  | fluorescence | pH 7.5 | 209 |
| CC(C)CCC(=O)N[C@H]1[C@H]([C@H](O)[C@H](O)CO)OC(C(=O)O)=C[C@@H]1O | Sialidase-2 | enzyme activity | inhibitor |  |  | 10 |
| COC(=O)[C@H](C)NC(=O)COc1c(NC(C)=O)cc(-c2nc3ccccc3s2)cc1OC | ACHE | enzyme activity | inhibitor | Ellman |  | > 280 |
| CCN[C@H]1[C@H]([C@H](O)[C@H](O)CO)OC(C(=O)O)=C[C@@H]1O | Sialidase-2 | enzyme activity | inhibitor |  |  | > 500 |
| CCc1ccc(C=Nc2ccc(SCc3cc(=O)c(O)co3)cc2)cc1 | ACHE | enzyme activity | inhibitor | Ellman |  | 8.46 |
| CCCCCCN[C@H]1[C@H]([C@H](O)[C@H](O)CO)OC(C(=O)O)=C[C@@H]1O | Sialidase-2 | enzyme activity | inhibitor |  |  | 16 |
| CCOC(=O)c1ccc(OC(=O)CCCCCN=C(N)N)cc1 | Tryptase beta-2 (TPSB2, Homo sapiens, UniProt P20231) | enzyme activity | inhibitor |  |  | 0.00428 |
| C1CO1.C=O.CC(C)(C)CC(C)(C)c1ccc(O)cc1 | Mitogen-activated protein kinase 3 (MAPK3, Homo sapiens, UniProt P27361) | enzyme activity | inhibitor | ADP detection |  | 91.9 |
| CCc1ccccc1C=Nc1ccc(SCc2cc(=O)c(O)co2)cc1 | ACHE | enzyme activity | inhibitor | Ellman |  | 5.38 |
| CC[C@@H](C)[C@H](NC(=O)COc1c(NC(C)=O)cc(-c2nc3ccccc3s2)cc1OC)C(=O)OC | ACHE | enzyme activity | inhibitor | Ellman |  | > 256 |
| CC(C)(C)CC(=O)N[C@H]1[C@H]([C@H](O)[C@H](O)CO)OC(C(=O)O)=C[C@@H]1O | Sialidase-2 | enzyme activity | inhibitor |  |  | 80 |
| COC(=O)[C@@H](NC(=O)COc1c(NC(C)=O)cc(-c2nc3ccccc3s2)cc1OC)C(C)C | ACHE | enzyme activity | inhibitor | Ellman |  | > 264 |
| CC(C)CCN[C@H]1[C@H]([C@H](O)[C@H](O)CO)OC(C(=O)O)=C[C@@H]1O | Sialidase-2 | enzyme activity | inhibitor |  |  | 70 |
| O=c1cc(CSc2ccc(N=Cc3ccccc3Br)cc2)occ1O | ACHE | enzyme activity | inhibitor | Ellman |  | 1.34 |
| COc1cc(-c2nc3ccccc3s2)cc(NC(C)=O)c1OCC(=O)NCC(=O)O | ACHE | enzyme activity | inhibitor | Ellman |  | > 298 |
| CC(=O)N(C)[C@H]1[C@H]([C@H](O)[C@H](O)CO)OC(C(=O)O)=C[C@@H]1O | Sialidase-2 | enzyme activity | inhibitor |  |  | > 500 |
| O=c1cc(CSc2ccc(N=Cc3ccc(F)cc3)cc2)occ1O | ACHE | enzyme activity | inhibitor | Ellman |  | 1.44 |
| O=C(O)C(F)(F)C(F)(F)C(F)(F)F | FABP4 | ligand displacement |  | fluorescence | pH 7.5 | 2840 |
| CC(C)(C)c1cccc(C=Nc2ccc(SCc3cc(=O)c(O)co3)cc2)c1 | ACHE | enzyme activity | inhibitor | Ellman |  | 6.45 |
| NS(=O)(=O)C(F)(F)C(F)(F)C(F)(F)C(F)(F)C(F)(F)C(F)(F)C(F)(F)C(F)(F)F | FABP4 | ligand displacement |  | fluorescence | pH 7.5 | 17 |
| C=CCc1ccc(O)c(-c2cc(CC=C)ccc2O)c1 | DPP4 | enzyme activity | inhibitor | fluorescence |  | > 100 |
| O=c1cc(CSc2ccc(N=Cc3ccc(C(F)(F)F)cc3)cc2)occ1O | ACHE | enzyme activity | inhibitor | Ellman |  | 13.3 |
| CC(C)(C)NC(=O)N[C@H]1[C@H]([C@H](O)[C@H](O)CO)OC(C(=O)O)=C[C@@H]1O | Sialidase-2 | enzyme activity | inhibitor |  |  | > 500 |
| O=C(O)C(F)(F)C(F)(F)C(F)(F)C(F)(F)C(F)(F)C(F)(F)C(F)(F)C(F)(F)C(F)(F)C(F)(F)C(F)(F)F | Sterol carrier protein 2 (Homo sapiens, UniProt P22307) | ligand displacement |  | fluorescence |  | 2.37 |
| CC(=O)c1c(C)c2cnc(Nc3ccc(C4CCN(CCS(C)(=O)=O)CC4)cn3)nc2n(C2CCCC2)c1=O | Cyclin-dependent kinase 9 (CDK9, Homo sapiens, UniProt P50750) | enzyme activity | inhibitor | mobility shift |  | > 0.75 |
| O=c1cc(-c2ccc(O)c(O)c2)oc2cc(O)cc(O)c12 | DPP4 | enzyme activity | inhibitor | fluorescence |  | 48 |
